This is an account of results in ChEMBL document CHEMBL1155077, “Kinesin spindle protein (KSP) inhibitors. 9. Discovery of (2S)-4-(2,5-difluorophenyl)-n-[(3R,4S)-3-fluoro-1-methylpiperidin-4-yl]-2-(hydroxymethyl)-N-methyl-2-phenyl-2,5-dihydro-1H-pyrrole-1-carboxamide (MK-0731) for the treatment of taxane-refractory cancer” (J Med Chem, 2008).

Data set [1] can be described thus: Effect on […] formation in human […] cells assessed as mitotic spindles at 50 nM after 16 hrs by fluorescence microscopy. Format: functional. A digest of the protocol:
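A2780 cells grown in slide chambers, exposed 16 h to 5 or 50 nM compound or 0.1% DMSO. Fixed/permeabilized in PIPES buffer pH 6.8 with Triton X-100 and 4% formaldehyde, blocked with 2% BSA, stained with anti-α-tubulin (DM1, 12 h 4 °C), FITC secondary and Hoechst 33342; spindles viewed by fluorescence microscopy.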

Data set [2] addresses T1, Kinesin heavy chain isoform 5A (Homo sapiens, UniProt Q12840).
T1 sequence (Q12840 whole entry): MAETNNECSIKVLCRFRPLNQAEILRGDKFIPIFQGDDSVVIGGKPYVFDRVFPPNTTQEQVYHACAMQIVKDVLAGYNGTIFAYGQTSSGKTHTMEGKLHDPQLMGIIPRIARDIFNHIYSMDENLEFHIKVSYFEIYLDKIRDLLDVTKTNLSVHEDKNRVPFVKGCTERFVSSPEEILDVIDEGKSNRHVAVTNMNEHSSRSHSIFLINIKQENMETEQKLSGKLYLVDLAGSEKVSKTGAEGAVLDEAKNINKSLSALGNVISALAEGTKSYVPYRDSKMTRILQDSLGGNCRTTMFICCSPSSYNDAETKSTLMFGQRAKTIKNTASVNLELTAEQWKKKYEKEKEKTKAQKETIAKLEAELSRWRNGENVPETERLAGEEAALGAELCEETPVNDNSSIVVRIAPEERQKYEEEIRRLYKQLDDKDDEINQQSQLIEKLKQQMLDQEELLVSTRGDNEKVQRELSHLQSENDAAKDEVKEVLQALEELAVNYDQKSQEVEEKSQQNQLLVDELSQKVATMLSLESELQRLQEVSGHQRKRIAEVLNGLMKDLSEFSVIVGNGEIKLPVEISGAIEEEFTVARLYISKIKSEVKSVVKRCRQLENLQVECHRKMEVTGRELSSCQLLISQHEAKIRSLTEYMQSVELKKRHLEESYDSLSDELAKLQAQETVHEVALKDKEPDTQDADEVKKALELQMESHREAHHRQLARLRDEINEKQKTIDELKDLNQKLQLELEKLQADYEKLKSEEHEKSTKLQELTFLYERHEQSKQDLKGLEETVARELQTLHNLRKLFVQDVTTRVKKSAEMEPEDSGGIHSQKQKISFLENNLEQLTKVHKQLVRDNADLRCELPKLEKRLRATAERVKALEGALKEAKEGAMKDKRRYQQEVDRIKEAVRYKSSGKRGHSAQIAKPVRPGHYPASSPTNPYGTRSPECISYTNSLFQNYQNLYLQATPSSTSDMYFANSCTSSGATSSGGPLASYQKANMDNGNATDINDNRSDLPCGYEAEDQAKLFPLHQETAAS
Briefly: Inhibition of cloned human nKHC.

A short description of data set [3]: Clearance in dog at 0.4 mg/kg, iv. Format: ADME, organism-based, Canis lupus familiaris. Details: dose 0.4 mg/kg, route intravenous. As to conditions: in vivo.
Data set [4] has as its system KB-v. Briefly: Inhibition of tumor growth in human KB-v cells expressing MDR1 xenografted clr:NU/NU-nuBR mouse assessed as change in tumor volume at 20 mg/kg, ip administered qd x 5 dosing schedule relative to control. It counts as functional, organism-based. Details: dose 20 mg/kg. Summed up: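 Nude mice bearing contralateral sc KB-3-1 (2.5 million) and KB-v-1 (9 million) flank tumors, 250-500 mm³ at day 13-14, groups of 10-12. Paclitaxel 20 mg/kg/day ip in ethanol/Cremophor/saline (10:10:80), qd × 5. Volumes by calipers, (W² × L)/2, change from initial; % T/C versus control.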
For orientation: Xenograft models place foreign cells or tissue in a host animal.

Data set [5] can be described thus: Toxicity in clr:NU/NU-nuBR mouse assessed as maximum tolerated dose after 24 hrs. It counts as organism-based. As to conditions: in vivo. Summed up:
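Naive, non-xenografted mice, in a large cohort. Drug was given by continuous delivery from subcutaneously implanted osmotic minipumps over 24 h. The maximum tolerated dose was set with survival as the end point, and peripheral blood counts were followed to assess myelosuppression.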

A short description of data set [6]: Toxicity in human A2780 cells xenografted clr:NU/NU-nuBR mouse assessed as maximum tolerated dose. Format: organism-based. As to conditions: in vivo. Summed up: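 Maximum tolerated dose was set in protocols in naive mice that varied dose, vehicle and frequency, with survival as the end point and peripheral blood counts tracked. The schedule was sc injection every 4 days × 3 in saline acidified to pH 4.0, 100 µL per dose.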

Data set [7] addresses Kinesin-like protein KIF1B (Homo sapiens, UniProt O60333). As to the kind of experiment: Inhibition of cloned human Kif1B.
The test system of data set [8] is A2780. Briefly: Induction of mitotic arrest in human A2780 cells […] clr:NU/NU-nuBR mouse assessed as minimum plasma concentration required to induce maximum mitotic arrest after 22 hrs. Format: functional.
A short description of data set [9]: Dissociation constant, pKa by Sirius GLpKa titrator. It counts as physicochemical. A digest of the protocol: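 Potentiometric pKa measured on a Sirius GLpKa titrator; mean of n = 3 determinations unless marked as a single determination.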
In data set [10] the target is T2, Kinesin-like protein KIF23 (Homo sapiens, UniProt Q02241).
T2 sequence (Q02241 whole entry): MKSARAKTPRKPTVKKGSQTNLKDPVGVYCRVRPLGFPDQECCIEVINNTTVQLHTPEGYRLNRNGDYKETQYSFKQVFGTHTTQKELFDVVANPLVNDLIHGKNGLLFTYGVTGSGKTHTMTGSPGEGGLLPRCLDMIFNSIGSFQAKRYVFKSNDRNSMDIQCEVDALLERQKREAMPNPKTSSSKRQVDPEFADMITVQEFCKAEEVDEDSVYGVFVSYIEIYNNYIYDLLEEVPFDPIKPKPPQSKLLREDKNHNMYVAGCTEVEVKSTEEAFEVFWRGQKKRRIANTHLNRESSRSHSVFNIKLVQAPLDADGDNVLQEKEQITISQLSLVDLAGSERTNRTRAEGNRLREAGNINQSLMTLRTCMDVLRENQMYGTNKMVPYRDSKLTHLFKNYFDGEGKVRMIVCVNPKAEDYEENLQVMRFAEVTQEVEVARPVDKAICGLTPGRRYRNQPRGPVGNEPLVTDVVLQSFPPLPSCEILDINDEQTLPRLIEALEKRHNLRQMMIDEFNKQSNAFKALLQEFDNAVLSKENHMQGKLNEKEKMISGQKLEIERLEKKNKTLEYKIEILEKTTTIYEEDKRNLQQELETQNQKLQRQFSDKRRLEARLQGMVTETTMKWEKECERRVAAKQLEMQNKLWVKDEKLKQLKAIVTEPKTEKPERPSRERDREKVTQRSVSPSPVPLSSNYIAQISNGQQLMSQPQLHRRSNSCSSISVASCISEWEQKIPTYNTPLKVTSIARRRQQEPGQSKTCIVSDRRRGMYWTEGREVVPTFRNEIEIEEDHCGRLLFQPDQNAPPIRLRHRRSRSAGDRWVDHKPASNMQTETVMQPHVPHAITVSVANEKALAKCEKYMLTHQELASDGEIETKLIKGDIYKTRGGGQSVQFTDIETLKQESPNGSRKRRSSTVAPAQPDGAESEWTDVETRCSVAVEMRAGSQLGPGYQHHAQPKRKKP
As to the kind of experiment: Inhibition of cloned human MKLP1.

For data set [11], the target named is Kinesin-like protein KIF3A (Homo sapiens, UniProt Q9Y496). As to the kind of experiment: Inhibition of cloned human Kif3A.
Sequence of Kinesin-like protein KIF3A (Q9Y496 whole entry): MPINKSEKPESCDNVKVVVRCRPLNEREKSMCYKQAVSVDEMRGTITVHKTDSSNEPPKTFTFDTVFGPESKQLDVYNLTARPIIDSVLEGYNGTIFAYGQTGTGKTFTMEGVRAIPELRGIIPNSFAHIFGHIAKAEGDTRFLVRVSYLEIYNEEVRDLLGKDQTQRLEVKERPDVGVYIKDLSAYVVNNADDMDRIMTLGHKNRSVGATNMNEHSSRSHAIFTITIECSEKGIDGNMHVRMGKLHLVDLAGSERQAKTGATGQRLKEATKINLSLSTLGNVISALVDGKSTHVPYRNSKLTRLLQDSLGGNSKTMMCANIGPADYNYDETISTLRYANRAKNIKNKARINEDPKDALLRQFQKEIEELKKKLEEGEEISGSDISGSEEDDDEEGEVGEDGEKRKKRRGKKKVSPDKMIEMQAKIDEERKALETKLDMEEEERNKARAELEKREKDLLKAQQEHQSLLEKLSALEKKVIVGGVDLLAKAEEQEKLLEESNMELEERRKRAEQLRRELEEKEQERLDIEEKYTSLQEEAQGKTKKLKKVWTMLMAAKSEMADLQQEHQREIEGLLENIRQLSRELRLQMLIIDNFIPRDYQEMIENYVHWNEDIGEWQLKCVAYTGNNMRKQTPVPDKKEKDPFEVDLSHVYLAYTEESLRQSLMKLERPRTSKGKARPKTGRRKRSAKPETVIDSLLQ

Activity calls are given as the source filed them. The rule behind the calls is not given here.

Sequence of Kinesin-like protein KIF1B (O60333 whole entry): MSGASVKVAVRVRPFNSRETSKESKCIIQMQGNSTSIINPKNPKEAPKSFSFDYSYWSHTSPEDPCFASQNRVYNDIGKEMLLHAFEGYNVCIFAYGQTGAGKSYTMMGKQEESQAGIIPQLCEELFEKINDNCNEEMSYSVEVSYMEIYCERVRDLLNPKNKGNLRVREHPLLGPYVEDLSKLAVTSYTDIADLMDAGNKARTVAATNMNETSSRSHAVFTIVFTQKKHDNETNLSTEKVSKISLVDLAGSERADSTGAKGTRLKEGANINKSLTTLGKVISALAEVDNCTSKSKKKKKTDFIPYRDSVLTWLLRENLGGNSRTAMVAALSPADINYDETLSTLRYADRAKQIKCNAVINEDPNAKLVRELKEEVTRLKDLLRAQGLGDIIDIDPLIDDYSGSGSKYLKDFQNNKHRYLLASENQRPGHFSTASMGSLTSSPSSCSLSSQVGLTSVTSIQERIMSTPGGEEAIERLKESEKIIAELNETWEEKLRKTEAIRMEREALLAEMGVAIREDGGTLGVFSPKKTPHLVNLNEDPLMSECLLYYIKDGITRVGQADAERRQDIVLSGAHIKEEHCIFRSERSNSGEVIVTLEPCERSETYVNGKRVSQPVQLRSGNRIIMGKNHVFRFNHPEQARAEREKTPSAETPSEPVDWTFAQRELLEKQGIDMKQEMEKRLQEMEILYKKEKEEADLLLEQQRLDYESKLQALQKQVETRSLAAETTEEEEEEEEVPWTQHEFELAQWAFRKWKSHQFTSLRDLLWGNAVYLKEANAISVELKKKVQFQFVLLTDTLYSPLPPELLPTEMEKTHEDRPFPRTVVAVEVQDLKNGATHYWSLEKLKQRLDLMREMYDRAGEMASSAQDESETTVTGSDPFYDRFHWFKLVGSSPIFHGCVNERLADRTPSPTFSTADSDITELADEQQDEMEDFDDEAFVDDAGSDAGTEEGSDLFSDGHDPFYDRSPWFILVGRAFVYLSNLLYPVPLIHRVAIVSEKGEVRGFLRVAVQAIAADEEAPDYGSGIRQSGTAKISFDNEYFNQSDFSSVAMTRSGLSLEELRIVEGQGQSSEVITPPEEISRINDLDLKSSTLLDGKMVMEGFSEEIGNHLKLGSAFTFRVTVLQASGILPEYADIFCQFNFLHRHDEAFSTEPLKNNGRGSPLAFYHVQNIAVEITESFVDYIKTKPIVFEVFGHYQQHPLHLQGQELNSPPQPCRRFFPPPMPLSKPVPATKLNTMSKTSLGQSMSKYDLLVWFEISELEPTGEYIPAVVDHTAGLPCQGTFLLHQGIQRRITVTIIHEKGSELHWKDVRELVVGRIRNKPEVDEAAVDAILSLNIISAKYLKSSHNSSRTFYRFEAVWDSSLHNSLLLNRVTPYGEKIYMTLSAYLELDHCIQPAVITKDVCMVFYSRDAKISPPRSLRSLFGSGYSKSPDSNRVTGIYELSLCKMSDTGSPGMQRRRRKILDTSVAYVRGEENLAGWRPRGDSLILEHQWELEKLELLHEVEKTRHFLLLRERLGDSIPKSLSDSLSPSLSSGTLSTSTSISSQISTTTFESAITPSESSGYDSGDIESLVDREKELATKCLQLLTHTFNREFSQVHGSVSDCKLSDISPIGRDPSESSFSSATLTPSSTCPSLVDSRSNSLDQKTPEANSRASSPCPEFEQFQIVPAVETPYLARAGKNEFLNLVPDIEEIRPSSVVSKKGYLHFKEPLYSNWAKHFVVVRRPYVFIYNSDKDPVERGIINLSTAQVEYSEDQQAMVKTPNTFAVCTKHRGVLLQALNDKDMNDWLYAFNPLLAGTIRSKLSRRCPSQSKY

As a reminder, the IC50 is the concentration needed to halve the response being measured. A lower IC50 goes with inhibition by little substance. Usually clearance stands for the rate of elimination divided by the concentration. A high value points to a high capacity for elimination. As a reminder, the MTD is the highest dose tested that stayed within the study's limit of toxicity. As a reminder, the EC90 is the concentration needed for an effect of 90%. Usually pKa stands for the pH at which an ionisable group is half protonated. For the molecule `CN1CC[C@H](N(C)C(=O)N2CC(c3cc(F)ccc3F)=C[C@@]2(CO)c2ccccc2)[C@H](F)C1`, in data set [1], the Activity turned out to be 90%. The IC50 in data set [2], in [7], in data set [10] and in data set [11] was > 50 µM each time. This molecule came in with a clearance in data set [3] of 15.1 mL/min/kg. Also, the result in data set [4] was inactive. For the same molecule, the MTD at 24 h in data set [5] worked out at 12 mg/kg. In addition, the maximal tolerated dose (MTD) in data set [6] amounted to 100 mg/kg. Moreover, in [8], the concentration for an effect of 90% (EC90) was 0.094 µM. Moreover, in data set [9], the pKa is 7.6.
